An excerpt weighted towards active compounds, which were near 1.6% of everything screened.
PKA-R2B activ: activates the human PKA-R2B holoenzyme complex; P22694+P31323; PKA-R2B holoenzyme dissociation, Cy5-IP20 fluorescence polarization; R2B truncated from residue 108, S112A mutant; 0% DMSO only, 100% 113 µM cGMP; hit rate 0.079% among 340,000; activation, % at 11.4 µM;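 active means activation above a cutoff set at the mean over all compounds plus 3 SD, cut at about 18% in these data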;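 further: higher means more holoenzyme dissociation and a rise in polarization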
PG9 Ab binder: PG9 antibody binding by small molecule; TR-FRET gp120-PG9 antibody binding; inhibition, % at 6.7 µM; hit rate 0.43% among 360,000; AID 624416; in the data active means inhibition above about 8.5%
NR2E3 ag-1: activates human NR2E3 receptor | Q9Y5X4 | CHO-S Gal4-NCOR/VP16-NR2E3 two-hybrid, luciferase | inhibition of corepressor binding, % at 3.98 µM | hit rate 0.35% among 360,000 | AID 602229;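 active means inhibition above the mean of all tested compounds plus 3 SD, cut at about 70% in these data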;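 further: 0% = DMSO with NR2E3 transfected cells and 100% = cells lacking NR2E3 construct; higher means lower luciferase signal from less NR2E3 corepressor binding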
NR1D1 modulator: modulators of human Rev-erb alpha DNA binding; P20393; Rev-erbα–FITC-DNA binding, fluorescence polarization, 90 min; activity, % at 10 µM; hit rate 0.79% among 370,000;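 active means activity above about 14%, limit read from the data; passing the limit was not always enough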;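 further: 0% = DMSO wells with 35 nM protein and 100% = DMSO wells with 750 nM protein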
Target sequence (P20393 whole entry, looked up): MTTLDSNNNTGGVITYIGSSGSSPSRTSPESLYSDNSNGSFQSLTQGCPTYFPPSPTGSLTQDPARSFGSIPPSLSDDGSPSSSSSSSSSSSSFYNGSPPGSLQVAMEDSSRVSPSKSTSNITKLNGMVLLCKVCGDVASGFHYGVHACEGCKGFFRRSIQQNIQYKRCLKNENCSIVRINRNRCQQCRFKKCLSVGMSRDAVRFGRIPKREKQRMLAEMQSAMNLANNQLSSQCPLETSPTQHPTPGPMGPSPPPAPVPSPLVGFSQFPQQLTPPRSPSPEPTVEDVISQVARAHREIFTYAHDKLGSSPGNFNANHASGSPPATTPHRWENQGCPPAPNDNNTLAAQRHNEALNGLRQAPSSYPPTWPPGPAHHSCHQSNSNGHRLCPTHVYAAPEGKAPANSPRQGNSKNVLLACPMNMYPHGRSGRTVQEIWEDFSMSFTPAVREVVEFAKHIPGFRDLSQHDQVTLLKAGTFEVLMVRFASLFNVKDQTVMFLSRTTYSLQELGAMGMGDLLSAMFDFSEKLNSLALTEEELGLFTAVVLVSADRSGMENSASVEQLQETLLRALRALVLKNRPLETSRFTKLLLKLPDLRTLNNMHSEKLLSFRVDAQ
PKA-R1A activ: activates the PKA-R1A holoenzyme complex; PKA-R1A dissociation, Cy5-IP20 fluorescence polarization; scaled: DMSO 0%, 113 µM cGMP 100%; activation, % at 11.4 µM; hit rate 0.083% among 340,000;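 active means percent activation above the mean of all tested compounds plus 3 SD, cut at about 19% in these data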;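 further: higher means more PKAc released from R1A so a rise in polarization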
NR2E3 ag-2: NR2E3 (human) agonism. GST-NR2E3/biotin-RetCOR TR-FRET, 1536-well. hit rate 0.12% among 320,000. inhibition of corepressor binding, % at 4.78 µM. Q9Y5X4;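 active means percent inhibition above the cutoff of mean plus 3 SD of all tested compounds, set per screening campaign, cut at about 20% in these data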;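 further: 0% = DMSO wells and 100% = biotin wells as full block of FRET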
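Material: NR2E3–RetCOR corepressor complex / Incubation: Compound–protein incubation for 5 h at 4 °C / Dosing: compound at 4.8 µM, single dose / Detection: time-resolved FRET / Benchmarks: high control biotin, low control 0.6% DMSO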
PG9 bind confirm: confirmation of small molecules binding HIV-1 gp120 antibody PG9; shares compounds with PG9 Ab binder; TR-FRET PG9 antibody binding, biochemical; hit rate 90% among 1,500; inhibition, % at 6.7 µM; in the data active means inhibition above about 9%
PGV04 Ab binding: binds control antibody PGV04 in PG9 binder counter-screen | TR-FRET PGV04 antibody-gp120 binding, biochemical | hit rate 95% among 1,500 | shares compounds with PG9 Ab binder | inhibition, % at 6.7 µM; in the data active means inhibition above about 9.5%
* = called active by the depositor; nt = no result given; ! = not confirmed by another sample.

SMILES	PKA-R2B activ	PG9 Ab binder	NR2E3 ag-1	NR1D1 modulator	PKA-R1A activ	NR2E3 ag-2	PG9 bind confirm	PGV04 Ab binding
CCOC(=O)c1c(C)[nH]c(C(=O)CSc2nccc(C)n2)c1C	2.5	21.9*	-112.0	9.1	-5.5	2.4	24.0*	40.8*
c1ccc(Cc2nnc(Sc3ccccc3)c3ccccc23)cc1	1.0	28.6*	-28.1	3.4	-1.3	6.4	28.7*	36.4*
CCCCn1c(SC(C)C(N)=O)nc2cc(C(=O)OC)ccc2c1=O (configuration not stated)	-0.7	-2.2	-8.6	-5.0	6.5	2.5	nt	nt
COc1ccc(C(=O)OCCN(C)C2CN(Cc3cn(Cc4cccc(F)c4)nn3)S(=O)(=O)C2)cc1OC (configuration not stated)	nt	nt	nt	-0.2	nt	nt	nt	nt
O=c1c2cc3c(nc2[nH]c(=S)n1-c1ccccc1)CCCC3	7.8	22.5*	-7.6	22.0	6.3	4.2	31.4*	33.9*
Cc1cccc(S(=O)(=O)Nc2cccc3c2C(=O)c2ccccc2-3)c1	2.2	11.1*	-4.3	4.0	-5.8	9.4	15.3*	17.1*
C=CCN1[C@H](CC(C)C)COc2cc(N3CCCC3)ccc2S1(=O)=O	nt	nt	nt	2.5	nt	nt	nt	nt
C=CCN(C)CC#Cc1ccc(C)cc1	nt	nt	nt	-1.6	nt	nt	nt	nt
CC(=O)Nc1ccc(NC(=O)c2ccc(COc3ccccc3)cc2)cc1	-9.1	-0.8	7.7	-2.0	7.2	-0.5	nt	nt
COC(=O)[C@@]12CCCCC3=C1N(CCC3)C(=O)[C@H]2CC(=O)NCc1ccc(C)o1	nt	nt	nt	3.0	nt	nt	nt	nt
O=C(CSc1ncnc2c1oc1ccccc12)Nc1nc2ccccc2s1	5.0	-4.5	-22.9	5.0	-7.1	15.1	nt	nt
S=C(NCCSCc1ccc(Cl)cc1Cl)Nc1ccccc1	-13.7	1.0	48.5	2.8	-9.5	3.7	nt	nt
CC(OC(=O)/C=C/c1ccc2ccccc2n1)C(=O)NCc1ccccc1 (configuration not stated)	-0.6	15.3*	13.7	10.5	-14.4	-1.5	11.4*	13.2*
CCc1nonc1NC(=O)c1oc2ccccc2c1C	-12.2	-2.3	5.8	-0.1	-2.5	0.5	nt	nt
CCN1CCN(S(=O)(=O)c2ccc(Br)s2)CC1	3.2	-3.0	-61.6	-0.7	-10.9	0.0	nt	nt
COC(=O)c1ccc(C2C(C(=O)c3cc4ccccc4o3)=C(O)C(=O)N2CCCN(C)C)cc1 (configuration not stated)	-4.3	18.6*	-19.9	0.2	-3.8	11.3	20.2*	29.0*
CC(C)(C)c1ccc(-c2nnc(SCC(=O)Nc3ccc(S(=O)(=O)Nc4nccs4)cc3)n2-c2ccc(Cl)cc2)cc1	nt	nt	nt	-0.3	nt	nt	nt	nt
CN(C)CCCN1C(=O)C(O)=C(C(=O)c2cc3ccccc3o2)C1c1ccccn1 (configuration not stated)	-3.3	26.4*	-2.7	2.7	-3.8	nt	40.0*	51.0*
CCOC(=O)c1cc2sc(C)cc2n1CC(=O)Nc1cccc(C)c1C	-9.9	11.2*	-13.4	4.6	-3.9	-1.9	11.0*	17.1*
O=C(COC(=O)c1ccc2c(c1)OCO2)NCc1ccc(Cl)cc1	-7.4	12.3*	-10.0	2.7	-3.6	7.1	5.8	18.7*
COC(=O)C1CN(C2CCCC2)CCS(=O)(=O)N1Cc1ccc(OC)cc1 (configuration not stated)	nt	nt	nt	4.0	nt	nt	nt	nt
CC(=O)c1cccc(N/C=C\c2nnnn2-c2ccc(F)cc2)c1	-1.2	16.6*	-21.7	-10.9	-8.0	-1.4	10.8*	19.8*
COc1ccc2c(c1)c1nc3n(c(=O)c1n2CC(=O)Nc1ccccc1)CCCS3	5.2	13.4*	-17.0	10.4	-2.4	-0.8	26.5*	35.7*

From PubChem
